Screens (PubChem BioAssay)
A selection: hits, their analogues and other compounds. The true share with any hit is near 5.7%.
Mdm2 MdmX PPI: disrupts the human Mdm2-MdmX interaction; O15151+Q00987; SaOS-2 split-luciferase Mdm2/MdmX complementation, luminescence; inhibition, % at 8 µM; actives 3% (n = 330,000); AID 485346;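 active = inhibition of at least 50% at 8 µM in the primary screen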
SKKanGAS inh: inhibitors of SKKanGAS S. pyogenes growth in kanamycin (SK-promoter or general growth effect); BacTiter-Glo, 6 h; inhibition, % at 7.5 µM; actives 1.3% (n = 300,000); AID 1662;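 active = mean replicate score, as percent of positive control median, at least 50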;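 note: strain carries kanamycin resistance gene driven by streptokinase promoter and grows in 40 µg/ml kanamycin; loss of luminescence reflects streptokinase promoter inhibition or plain growth inhibition; 0% = median of DMSO wells and 100% = positive control at its reference dose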
T cruzi inh: blocks replication of Trypanosoma cruzi | T. cruzi beta-gal in NIH3T3, luminescence, 90 h | inhibition, % (concentration not given with the values) | actives 1.4% (n = 300,000) | AID 1885;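 active = mean inhibition across valid replicates above about 55%, limit read from the data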;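 note: signal also drops with host cell toxicity which is not excluded here; 0% = plate median of DMSO wells and 100% = zero luminescence signal; higher percent means less beta-gal luminescence so fewer parasites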
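Test system: β-gal T. cruzi (Tulahuen C4) inside NIH/3T3 cells / Quantity: 5,000 cells/well / Measured by: luminescence from GalScreen with 0.05% NP40, read after 60 min / Medium: DMEM plus 2% FBS / Measure: parasite load inhibition, % / Reagent: Tulahuen C4 trypomastigotes, 5000/well / Schedule: co-culture of at least 90 h after 3 h attachment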
Calb FLC: affects C. albicans growth with fluconazole; C. albicans CaCi-2 (fluconazole-resistant clinical isolate) + fluconazole, Alamar Blue growth, 48 h; growth inhibition, % (no concentration beside the values); actives 0.57% (n = 300,000); AID 1979;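 active = growth inhibition above about 58% in most replicates, limit read from the data, passing the limit was not always enough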;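 note: all wells also contain fluconazole at 8 µg/ml as a sub-toxic cotreatment; 0% = median of DMSO wells and 100% = median of geldanamycin control wells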
Beta apoptosis: beta cell apoptosis inhibition | actives 0.8% (n = 300,000) | AID 435005 | protection from apoptosis, % (concentration not given with the values) | INS-1E cytokine-induced death, ATP luminescence, 48 h; percent of positive-control rescue, neutral wells zero;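 active = Every replicate reaches about 75%, or at least half do and their mean reaches it too, limit read from the data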;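 note: 0% = cytokine-treated negative control wells and 100% = positive control rescue; higher means more ATP so stronger rescue from cytokine killing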
CSC inhib: cancer stem cell inhibition; actives 1.1% (n = 300,000); cancer stem cell-like cells viability, luminescence; inhibition, % at 7.5 µM; in the data active = inhibition above about 75%; tested in HMLE shEcad cells
Numbers without * were called inactive; ? = inconclusive; . = no result shown.

SMILES	Mdm2 MdmX PPI	SKKanGAS inh	T cruzi inh	Calb FLC	Beta apoptosis	CSC inhib
CCCN(CC#CC(O)(c1ccccc1)c1cccnc1)CCC (stereo unspecified)	10	-21	65*	37	0	0
C=CCN(C(=O)CSC1=NC(=O)CN1C(C)=O)c1nc(C)c(-c2ccccc2)s1	1	-15	70*	29	-15	28
COCCCn1c(=N)c(C(N)=S)cc2c(=O)n3cccc(C)c3nc21	-2	-11	68*	8	9	1
CN(C(=O)CSc1nnc(-c2cccs2)n1C1CC1)C1CCS(=O)(=O)C1 (stereo unspecified)	14	.	.	.	.	.
COc1ccccc1C(=O)Nc1ccnn1C1CCN(Cc2cnc(N(C)C)s2)CC1	4	5	56*	-3	-4	0
COc1cc(-c2cc(C(=O)NCc3ccco3)c3ccccc3n2)cc(OC)c1OC	17	-2	-9	29	.	-7
COc1ccc(S(=O)(=O)N2CCCCC2)cc1NC(=O)c1cnc(C)cn1	17	.	.	.	2	.
Cc1cc(N/N=C/c2ccc(O)cc2O)nc(-n2nc(C)cc2C)n1	.	-7	60*	12	99*	29
COc1ccc(/C=C2\COc3ccccc3C2=O)cc1OC	11	-5	1	-3	-1	24
O=C(Cc1ccc([N+](=O)[O-])cc1)Nc1ccc2c(c1)C(=O)NC2=O	15	-4	-9	0	1	8
COC(=O)c1cc(S(=O)(=O)N2CCOCC2)c(Cl)cc1N1CCOCC1	26	2	-12	-5	-3	-9
COc1ccc2o/c(=N\O)c(C(=O)Nc3ccccc3OC)cc2c1	39	1	-13	-9	7	-6
O=C(Nc1cccc(C(F)(F)F)c1)c1cccc(NS(=O)(=O)c2ccc(O)c(C(=O)O)c2)c1	-10	15	-11	2	-12	-6
CCS(=O)(=O)N1CCN(c2ccc(C(=O)NC3C4CC5CC(C4)CC3C5)cc2[N+](=O)[O-])CC1 (stereo unspecified)	7	18	68*	-1	61	42
COc1ccc(C2(c3ccc(OC)cc3)NC(=O)N(CC(=O)NC(C)C)C2=O)cc1	-2	-9	-13	1	3	-29
CN(C)S(=O)(=O)c1ccc(NC(=O)CCNC(=O)c2ccco2)cc1	-27	-2	-9	-12	-11	4
CC(C)C(=O)Nc1ccc(C(=O)NCc2cccnc2)cc1	0	0	30	-1	107*	44
O=C1Cc2ccccc2N1c1ccccc1	-52	3	-1	-1	.	-8
CCCCCCCCN1[C@@H](CC(=O)OCC)c2ccc(C(F)(F)F)cc2S1(=O)=O	18	6	61*	-9	7	51
CCCCn1c(SCC(=O)c2ccccc2)nc2c1c(=O)[nH]c(=O)n2C	9	80*	-7	-5	-1	0
COc1cc(/C=N/NC(=O)c2cc(C34CC5CC(CC(C5)C3)C4)[nH]n2)ccc1O	19	7	2	19	-6	101*
CCCCn1c(N)c(N(CCOC)C(=O)c2ccc3c(c2)C(=O)N(c2cc(C)ccc2C)C3=O)c(=O)[nH]c1=O	3	4	-31	-16	-3	-11
CCOc1ccc2c(c1)c(C(C)=O)c(C)n2-c1ccccc1	20	-8	11	-1	-1	-11
COc1ccc([C@H]2CC(=O)C=C(c3cc4ccccc4s3)C2)cc1OC	29	.	.	.	-5	21
O=C(CNC(=O)c1cccs1)c1ccc(Br)cc1	-31	-3	-10	0	5	-16
SMILES	Mdm2 MdmX PPI	SKKanGAS inh	T cruzi inh	Calb FLC	Beta apoptosis	CSC inhib
O=C(NCCc1c[nH]c2ccccc12)C1CCC(Cn2c(=S)[nH]c3ccccc3c2=O)CC1 (stereo unspecified)	18	33	75*	-10	11	76*
CCCCOc1cccc(C(=O)NC(=S)Nc2cccnc2)c1	-2	-9	1	23	-13	-11
O=C(NC(=O)N1CCN(c2cccc(Cl)c2)CC1)c1ccc(Cl)cc1	29	14	-4	4	-3	110*
Nc1nc(CN2CCC(Cc3ccccc3)CC2)nc(Nc2ccccc2)n1	32	50*	9	6	-14	-6
Cc1cc(OCC(=O)Nc2ccncc2)cc(C)c1Cl	11	-1	4	?	.	16
COc1ccc([C@H]2CC(=O)C=C(c3cc(Cl)ccc3C)C2)cc1	0	.	.	.	-3	14
CCOc1ccc(/C=N/n2cc(-c3ccccc3)[nH]c2=S)cc1	-40	16	73*	16	34	1
COc1cc(CN2CCC(n3nccc3NC(=O)C3CCOC3)CC2)ccc1F (stereo unspecified)	27	-5	-15	3	-2	1
O=C1C=CC(=O)N1c1ccc(O)cc1	-22	-14	52	-6	-12	20
C/C(=N\NC(N)=S)C1C2C3CC4C5CC(C42)C1C53 (stereo unspecified)	28	-10	77*	22	10	.
COc1ccccc1N(CCC#N)C(=S)Nc1ccc(S(=O)(=O)N2CCOCC2)cc1	21	.	.	.	-4	-12
Cc1ccc(-c2noc(COC(=O)c3ccco3)n2)cc1	15	.	.	.	-3	.
COc1cc(/C(C)=C/c2ccccc2)c2c(c1)oc1ccccc12	.	55*	-8	-1	0	.
Cc1ccc(-n2nnnc2SCC(=O)c2cc(C)n(CC3CCCO3)c2C)cc1 (stereo unspecified)	-2	-3	58*	15	-7	10
Cc1cc(Cl)ccc1OCCCC(=O)NNC(=O)c1ccccc1O	45	101*	13	4	-1	26
